These results are taken from ChEMBL document CHEMBL2311377, “Trisubstituted thiophene analogues of 1-thiazolyl-2-pyrazoline, super oxidase inhibitors and free radical scavengers” (Bioorg Med Chem, 2013).

For series [1], the system named is Radical scavenging activity. As to the kind of experiment: Antioxidant activity assessed as inhibition DPPH radical production after 15 mins by spectrophotometric analysis. It is filed as functional. The method in brief: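 Compounds at 1–50 in methanol were mixed with an equal volume of methanolic DPPH. Absorbance was compared with a control of DPPH plus methanol without compound, and results are given as percent radical scavenging.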

The target of series [2] is T1, Xanthine dehydrogenase/oxidase (Rattus norvegicus, UniProt P22985). The series can be described thus: Inhibition of Wistar albino rat xanthine oxidase isolated from liver using xanthine as substrate incubated for 15 mins prior to substrate addition by spectrophotometric analysis. The essentials:
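Xanthine oxidase was prepared from perfused Wistar albino rat liver. The liver was homogenized in ice-cold 0.05 M phosphate (pH 7.8) with 0.1 mM EDTA and spun at 10,000g. The supernatant was precipitated with 60% ammonium sulfate, dialyzed against phosphate pH 6.8, and protein measured by Lowry. Enzyme was preincubated with compound in DMSO in phosphate pH 7.4 at room temperature for 15 min. Uric acid was read at 295 nm; inhibition was relative to DMSO-only control, and IC50 came from linear regression.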

For series [3], the target named is T1, Xanthine dehydrogenase/oxidase. The series can be described thus: Competitive inhibition of Wistar albino rat xanthine oxidase isolated from liver using xanthine as substrate by Lineweaver-Burk plot analysis. The method in brief:
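Inhibition type was assessed with the rat liver XO preparation by varying xanthine substrate across 1–5 and analysing by Lineweaver–Burk plot.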

T1 sequence (P22985 whole entry, the tested form may be a part): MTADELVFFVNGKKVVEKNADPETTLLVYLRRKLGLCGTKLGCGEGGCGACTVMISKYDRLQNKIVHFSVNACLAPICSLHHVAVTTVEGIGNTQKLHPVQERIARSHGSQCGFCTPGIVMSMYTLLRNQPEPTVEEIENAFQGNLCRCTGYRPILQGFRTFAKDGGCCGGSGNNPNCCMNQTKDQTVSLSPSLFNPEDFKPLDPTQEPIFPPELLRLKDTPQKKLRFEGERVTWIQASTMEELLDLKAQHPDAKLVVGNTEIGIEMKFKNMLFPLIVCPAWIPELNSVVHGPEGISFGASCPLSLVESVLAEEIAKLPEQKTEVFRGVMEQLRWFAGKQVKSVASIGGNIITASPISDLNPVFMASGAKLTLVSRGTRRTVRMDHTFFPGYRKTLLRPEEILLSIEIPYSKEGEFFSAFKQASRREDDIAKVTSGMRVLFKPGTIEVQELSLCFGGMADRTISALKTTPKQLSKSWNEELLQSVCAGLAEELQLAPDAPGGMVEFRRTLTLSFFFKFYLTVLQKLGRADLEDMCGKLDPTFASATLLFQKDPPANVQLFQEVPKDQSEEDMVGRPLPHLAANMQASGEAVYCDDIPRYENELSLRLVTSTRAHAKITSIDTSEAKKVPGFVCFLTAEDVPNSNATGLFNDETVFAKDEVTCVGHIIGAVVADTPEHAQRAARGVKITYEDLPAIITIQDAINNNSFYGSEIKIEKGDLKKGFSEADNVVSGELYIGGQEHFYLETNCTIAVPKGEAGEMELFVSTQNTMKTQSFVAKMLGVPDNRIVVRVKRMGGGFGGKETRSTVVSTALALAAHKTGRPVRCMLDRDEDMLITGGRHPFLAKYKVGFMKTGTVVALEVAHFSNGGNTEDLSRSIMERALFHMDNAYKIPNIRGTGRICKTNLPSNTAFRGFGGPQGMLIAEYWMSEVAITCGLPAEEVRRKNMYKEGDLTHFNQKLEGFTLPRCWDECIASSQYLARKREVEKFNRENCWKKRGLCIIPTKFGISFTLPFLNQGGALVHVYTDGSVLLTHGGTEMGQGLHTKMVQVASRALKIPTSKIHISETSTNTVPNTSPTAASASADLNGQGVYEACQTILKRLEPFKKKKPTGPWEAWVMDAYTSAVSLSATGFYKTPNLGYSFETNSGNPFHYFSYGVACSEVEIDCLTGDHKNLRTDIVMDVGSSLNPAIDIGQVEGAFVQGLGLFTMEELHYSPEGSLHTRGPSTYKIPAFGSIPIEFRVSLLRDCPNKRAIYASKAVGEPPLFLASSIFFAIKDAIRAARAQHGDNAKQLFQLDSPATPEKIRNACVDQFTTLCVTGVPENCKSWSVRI

Broadly, the IC50 is the midpoint of a concentration-inhibition curve. Consider `Clc1ccc(-c2csc(N3N=C(c4cc(Cl)sc4Cl)CC3c3ccc(Cl)cc3)n2)cc1` (configuration not stated), for which the 50% inhibitory concentration (IC50) was 44.8 µM in series [1] and 36 µM in series [2].
As to `NS(=O)(=O)c1sc(Cl)cc1C1=NN(c2nc(-c3ccc(Cl)cc3)cs2)C(c2ccc(Cl)cc2)C1` (configuration not stated), the IC50 in series [1] was determined as 43 µM; in series [2], 34.2 µM.
In the case of `Clc1ccc(-c2csc(N3N=C(c4cc(Cl)sc4SCc4ccccc4)CC3c3ccc(Cl)cc3)n2)cc1` (configuration not stated), the figures for the 50% inhibitory concentration (IC50) in series [1] and in series [2] were 41.5 µM and 32 µM, respectively.
On the same counts, the results for `CN(C)c1ccc(C2CC(c3cc(Cl)sc3S(N)(=O)=O)=NN2c2nc(-c3ccc(Cl)cc3)cs2)cc1` (configuration not stated) are 19.3 µM and 8.3 µM.
Regarding `CN(C)c1ccc(C2CC(c3cc(Cl)sc3Cl)=NN2c2nc(-c3ccc(Cl)cc3)cs2)cc1` (configuration not stated), the half-inhibitory concentration (IC50) in series [1] was 21.1 µM; in series [2] it was 9.4 µM.
Regarding `Oc1ncnc2[nH]ncc12` [ALLOPURINOL], in series [2], the IC50 was determined as 6 µM.
Take `CCCCc1nc(Cl)c(C2CC(c3cc(Cl)sc3Cl)=NN2c2nc(-c3ccc(Cl)cc3)cs2)[nH]1` (configuration not stated): the figures for the IC50 in series [1] and in series [2] were 31.5 µM and 26 µM, respectively.
In the case of `CN(C)c1ccc(C2CC(c3cc(Cl)sc3SCc3ccccc3)=NN2c2nc(-c3ccc(Cl)cc3)cs2)cc1` (configuration not stated), the IC50 in series [1] worked out at 15.6 µM; in series [2], 6.2 µM. Moreover, in series [3], the “inhibition (INH)” value was “Active”.
As for `O=C1O[C@H]([C@@H](O)CO)C(O)=C1O` [ASCORBIC ACID], the IC50 in series [1] worked out at 11.5 µM.
In the case of `Fc1ccc(C2CC(c3cc(Cl)sc3Cl)=NN2c2nc(-c3ccc(Cl)cc3)cs2)cc1` (configuration not stated), the IC50 in series [1] and in series [2] was > 50 µM in each case.
On to `NS(=O)(=O)c1sc(Cl)cc1C1=NN(c2nc(-c3ccc(Cl)cc3)cs2)C(c2ccc(F)cc2)C1` (configuration not stated), for which the half-inhibitory concentration (IC50) in series [1] and in series [2] was > 50 µM each time.
For `Fc1ccc(C2CC(c3cc(Cl)sc3SCc3ccccc3)=NN2c2nc(-c3ccc(Cl)cc3)cs2)cc1` (configuration not stated), the half-inhibitory concentration (IC50) in series [1] and in series [2] was > 50 µM throughout.
As for `CCCCc1nc(Cl)c(C2CC(c3cc(Cl)sc3SCc3ccccc3)=NN2c2nc(-c3ccc(Cl)cc3)cs2)[nH]1` (configuration not stated), the IC50 in series [1] stood at 21.8 µM; in series [2], 20 µM.
On the same counts, the results for `CCCCc1nc(Cl)c(C2CC(c3cc(Cl)sc3S(N)(=O)=O)=NN2c2nc(-c3ccc(Cl)cc3)cs2)[nH]1` (configuration not stated) are 29.3 µM and 23.9 µM.
